Key:
Klebsiella pneumoniae [1] = test: Antibacterial activity against carbapenem-resistant Klebsiella pneumoniae clinical isolate 4 assessed as reduction in bacterial growth incubated for 16 to 20 hrs by CLSI-based broth microdilution method; type: functional; conditions: time 16-20 hrs
Method in brief: (§1)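 Clinical isolates tested by broth microdilution in cation-adjusted Mueller-Hinton broth. Cultures grown 4-6 h (~10^8 CFU/mL) were diluted to ~10^6 CFU/mL and mixed 1:1 with compound serial dilutions made from 256 down to 0.5 µg/mL (pre-mixing). Plates held at 37 °C for 16-20 h, then read for growth. Each concentration run in duplicate, whole experiment at least twice.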

Klebsiella pneumoniae [2] = test: Antibacterial activity against carbapenem-resistant Klebsiella pneumoniae clinical isolate 9 assessed as reduction in bacterial growth incubated for 16 to 20 hrs by CLSI-based broth microdilution method; type: functional; conditions: time 16-20 hrs; method in brief: as §1
Staphylococcus aureus [3] = test: Antibacterial activity against methicillin-resistant Staphylococcus aureus clinical isolate 5 assessed as reduction in bacterial growth incubated for 16 to 20 hrs by CLSI-based broth microdilution method; type: functional; conditions: time 16-20 hrs; method in brief: as §1
Staphylococcus aureus [4] = test: Antibacterial activity against methicillin-resistant Staphylococcus aureus clinical isolate 6 assessed as reduction in bacterial growth incubated for 16 to 20 hrs by CLSI-based broth microdilution method; type: functional; conditions: time 16-20 hrs; method in brief: as §1
Staphylococcus aureus [5] = test: Antibacterial activity against methicillin-resistant Staphylococcus aureus clinical isolate 8 assessed as reduction in bacterial growth incubated for 16 to 20 hrs by CLSI-based broth microdilution method; type: functional; conditions: time 16-20 hrs; method in brief: as §1
Enterobacteriaceae [6] = test: Antibacterial activity against NDM1 producing carbapenem-resistant Enterobacteriaceae clinical isolate 9 assessed as reduction in bacterial growth incubated for 16 to 20 hrs by CLSI-based broth microdilution method; type: functional; conditions: time 16-20 hrs; method in brief: as §1
Klebsiella pneumoniae [7] = test: Antibacterial activity against carbapenem-resistant Klebsiella pneumoniae clinical isolate 1 assessed as reduction in bacterial growth incubated for 16 to 20 hrs by CLSI-based broth microdilution method; type: functional; conditions: time 16-20 hrs; method in brief: as §1
Enterobacteriaceae [8] = test: Antibacterial activity against NDM1 producing carbapenem-resistant Enterobacteriaceae clinical isolate 10 assessed as reduction in bacterial growth incubated for 16 to 20 hrs by CLSI-based broth microdilution method; type: functional; conditions: time 16-20 hrs; method in brief: as §1
Staphylococcus aureus [9] = test: Antibacterial activity against methicillin-resistant Staphylococcus aureus clinical isolate 7 assessed as reduction in bacterial growth incubated for 16 to 20 hrs by CLSI-based broth microdilution method; type: functional; conditions: time 16-20 hrs; method in brief: as §1
Staphylococcus aureus [10] = test: Antibacterial activity against Staphylococcus aureus ATCC 29213 assessed as reduction in bacterial growth incubated for 16 to 20 hrs by CLSI-based broth microdilution method; type: functional; conditions: time 16-20 hrs
Method in brief: (§2)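 Broth microdilution following CLSI, in cation-adjusted Mueller-Hinton broth. Inoculum from a 4-6 h culture (~10^8 CFU/mL), diluted to ~10^6 CFU/mL. Water stocks were serially diluted in MHB (256 to 0.5 µg/mL) and mixed 1:1 with the inoculum. Plates ran 16-20 h at 37 °C. MIC was read visually. Each concentration was tested in duplicate, and the experiment was repeated at least twice.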

Staphylococcus aureus [11] = test: Antibacterial activity against methicillin-resistant Staphylococcus aureus clinical isolate 1 assessed as reduction in bacterial growth incubated for 16 to 20 hrs by CLSI-based broth microdilution method; type: functional; conditions: time 16-20 hrs; method in brief: as §1
Escherichia coli = test: Antibacterial activity against Escherichia coli ATCC 25922 assessed as reduction in bacterial growth incubated 16 to 20 hrs by CLSI-based broth microdilution method; type: functional; conditions: time 16-20 hrs; method in brief: as §2
Enterobacteriaceae [12] = test: Antibacterial activity against NDM1 producing carbapenem-resistant Enterobacteriaceae clinical isolate 5 assessed as reduction in bacterial growth incubated for 16 to 20 hrs by CLSI-based broth microdilution method; type: functional; conditions: time 16-20 hrs; method in brief: as §1
Enterobacteriaceae [13] = test: Antibacterial activity against NDM1 producing carbapenem-resistant Enterobacteriaceae clinical isolate 6 assessed as reduction in bacterial growth incubated for 16 to 20 hrs by CLSI-based broth microdilution method; type: functional; conditions: time 16-20 hrs; method in brief: as §1
Klebsiella pneumoniae [14] = test: Antibacterial activity against carbapenem-resistant Klebsiella pneumoniae clinical isolate 7 assessed as reduction in bacterial growth incubated for 16 to 20 hrs by CLSI-based broth microdilution method; type: functional; conditions: time 16-20 hrs; method in brief: as §1
Staphylococcus aureus [15] = test: Antibacterial activity against methicillin-resistant Staphylococcus aureus clinical isolate 9 assessed as reduction in bacterial growth incubated for 16 to 20 hrs by CLSI-based broth microdilution method; type: functional; conditions: time 16-20 hrs; method in brief: as §1
Enterobacteriaceae [16] = test: Antibacterial activity against NDM1 producing carbapenem-resistant Enterobacteriaceae clinical isolate 7 assessed as reduction in bacterial growth incubated for 16 to 20 hrs by CLSI-based broth microdilution method; type: functional; conditions: time 16-20 hrs; method in brief: as §1
Klebsiella pneumoniae [17] = test: Antibacterial activity against carbapenem-resistant Klebsiella pneumoniae clinical isolate 8 assessed as reduction in bacterial growth incubated for 16 to 20 hrs by CLSI-based broth microdilution method; type: functional; conditions: time 16-20 hrs; method in brief: as §1
Staphylococcus aureus [18] = test: Antibacterial activity against methicillin-resistant Staphylococcus aureus clinical isolate 2 assessed as reduction in bacterial growth incubated for 16 to 20 hrs by CLSI-based broth microdilution method; type: functional; conditions: time 16-20 hrs; method in brief: as §1
Klebsiella pneumoniae [19] = test: Antibacterial activity against carbapenem-resistant Klebsiella pneumoniae clinical isolate 10 assessed as reduction in bacterial growth incubated for 16 to 20 hrs by CLSI-based broth microdilution method; type: functional; conditions: time 16-20 hrs; method in brief: as §1
Klebsiella pneumoniae [20] = test: Antibacterial activity against carbapenem-resistant Klebsiella pneumoniae clinical isolate 3 assessed as reduction in bacterial growth incubated for 16 to 20 hrs by CLSI-based broth microdilution method; type: functional; conditions: time 16-20 hrs; method in brief: as §1
Enterobacteriaceae [21] = test: Antibacterial activity against NDM1 producing carbapenem-resistant Enterobacteriaceae clinical isolate 1 assessed as reduction in bacterial growth incubated for 16 to 20 hrs by CLSI-based broth microdilution method; type: functional; conditions: time 16-20 hrs; method in brief: as §1
Klebsiella pneumoniae [22] = test: Antibacterial activity against carbapenem-resistant Klebsiella pneumoniae clinical isolate 2 assessed as reduction in bacterial growth incubated for 16 to 20 hrs by CLSI-based broth microdilution method; type: functional; conditions: time 16-20 hrs; method in brief: as §1
Staphylococcus aureus [23] = test: Antibacterial activity against methicillin-resistant Staphylococcus aureus clinical isolate 3 assessed as reduction in bacterial growth incubated for 16 to 20 hrs by CLSI-based broth microdilution method; type: functional; conditions: time 16-20 hrs; method in brief: as §1
Enterobacteriaceae [24] = test: Antibacterial activity against NDM1 producing carbapenem-resistant Enterobacteriaceae clinical isolate 2 assessed as reduction in bacterial growth incubated for 16 to 20 hrs by CLSI-based broth microdilution method; type: functional; conditions: time 16-20 hrs; method in brief: as §1
Klebsiella pneumoniae [25] = test: Antibacterial activity against carbapenem-resistant Klebsiella pneumoniae clinical isolate 6 assessed as reduction in bacterial growth incubated for 16 to 20 hrs by CLSI-based broth microdilution method; type: functional; conditions: time 16-20 hrs; method in brief: as §1
Staphylococcus aureus [26] = test: Antibacterial activity against methicillin-resistant Staphylococcus aureus clinical isolate 10 assessed as reduction in bacterial growth incubated for 16 to 20 hrs by CLSI-based broth microdilution method; type: functional; conditions: time 16-20 hrs; method in brief: as §1
Enterobacteriaceae [27] = test: Antibacterial activity against NDM1 producing carbapenem-resistant Enterobacteriaceae clinical isolate 8 assessed as reduction in bacterial growth incubated for 16 to 20 hrs by CLSI-based broth microdilution method; type: functional; conditions: time 16-20 hrs; method in brief: as §1
Klebsiella pneumoniae [28] = test: Antibacterial activity against carbapenem-resistant Klebsiella pneumoniae clinical isolate 5 assessed as reduction in bacterial growth incubated for 16 to 20 hrs by CLSI-based broth microdilution method; type: functional; conditions: time 16-20 hrs; method in brief: as §1
Enterobacteriaceae [29] = test: Antibacterial activity against NDM1 producing carbapenem-resistant Enterobacteriaceae clinical isolate 3 assessed as reduction in bacterial growth incubated for 16 to 20 hrs by CLSI-based broth microdilution method; type: functional; conditions: time 16-20 hrs; method in brief: as §1
Staphylococcus aureus [30] = test: Antibacterial activity against methicillin-resistant Staphylococcus aureus clinical isolate 4 assessed as reduction in bacterial growth incubated for 16 to 20 hrs by CLSI-based broth microdilution method; type: functional; conditions: time 16-20 hrs; method in brief: as §1
Enterococcus faecalis = test: Antibacterial activity against Enterococcus faecalis ATCC 29212 assessed as reduction in bacterial growth incubated 16 to 20 hrs by CLSI-based broth microdilution method; type: functional; conditions: time 16-20 hrs; method in brief: as §2
Enterobacteriaceae [31] = test: Antibacterial activity against NDM1 producing carbapenem-resistant Enterobacteriaceae clinical isolate 4 assessed as reduction in bacterial growth incubated for 16 to 20 hrs by CLSI-based broth microdilution method; type: functional; conditions: time 16-20 hrs; method in brief: as §1
Salmonella enterica = test: Antibacterial activity against Salmonella enterica ATCC 8387 assessed as reduction in bacterial growth incubated for 16 to 20 hrs by CLSI-based broth microdilution method; type: functional; conditions: time 16-20 hrs; method in brief: as §2
[32] = Solubility of the compound in water at room temperature; type: physicochemical; conditions: buffer
[33] = Hemolytic activity in sheep RBC incubated for 1 hr; type: ADME, cell-based, Ovis aries, Erythrocyte; conditions: sheep red blood cells (erythrocytes)
Method in brief: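 Sheep RBCs were resuspended at 5% in PBS and mixed 3:1 with serial dilutions (2560 to 5 µg/mL, pre-mixing levels), then incubated 1 h at 37 °C. After centrifugation, supernatant A540 was read. Hemolysis % was calculated as (A−A0)/(Atotal−A0)×100, with untreated RBCs as 0% and 0.1% Triton X-100 as total lysis.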

SMILES | MIC (Klebsiella pneumoniae [1]) [µg/mL] | MIC (Klebsiella pneumoniae [2]) [µg/mL] | MIC (Staphylococcus aureus [3]) [µg/mL] | MIC (Staphylococcus aureus [4]) [µg/mL] | MIC (Staphylococcus aureus [5]) [µg/mL] | MIC (Enterobacteriaceae [6]) [µg/mL] | MIC (Klebsiella pneumoniae [7]) [µg/mL] | MIC (Enterobacteriaceae [8]) [µg/mL] | MIC (Staphylococcus aureus [9]) [µg/mL] | MIC (Staphylococcus aureus [10]) [µg/mL] | MIC (Staphylococcus aureus [11]) [µg/mL] | MIC (Escherichia coli) [µg/mL] | MIC (Enterobacteriaceae [12]) [µg/mL] | MIC (Enterobacteriaceae [13]) [µg/mL] | MIC (Klebsiella pneumoniae [14]) [µg/mL] | MIC (Staphylococcus aureus [15]) [µg/mL] | MIC (Enterobacteriaceae [16]) [µg/mL] | MIC (Klebsiella pneumoniae [17]) [µg/mL] | MIC (Staphylococcus aureus [18]) [µg/mL] | MIC (Klebsiella pneumoniae [19]) [µg/mL] | other results
CCCCCCCCCCCC[N+](C)(C)CC(=O)NC[C@H]1CN(c2ccc(N3CCOCC3)c(F)c2)C(=O)O1.[Cl-] | 64 | 64 | 4 | 4 | 8 | 16 | 32 | 32 | 4 | 8 | 4 | 16 | 32 | 16 | 64 | 8 | 32 | 32 | 8 | 64 | MIC (Klebsiella pneumoniae [20]): 64 µg/mL; MIC (Enterobacteriaceae [21]): > 64 µg/mL; MIC (Klebsiella pneumoniae [22]): 32 µg/mL; MIC (Staphylococcus aureus [23]): 2 µg/mL; MIC (Enterobacteriaceae [24]): > 64 µg/mL; MIC (Klebsiella pneumoniae [25]): 32 µg/mL; MIC (Staphylococcus aureus [26]): 8 µg/mL; MIC (Enterobacteriaceae [27]): 16 µg/mL; MIC (Klebsiella pneumoniae [28]): 64 µg/mL; MIC (Enterobacteriaceae [29]): 64 µg/mL; MIC (Staphylococcus aureus [30]): 16 µg/mL; MIC (Enterococcus faecalis): 4 µg/mL; MIC (Enterobacteriaceae [31]): 64 µg/mL; MIC (Salmonella enterica): 16 µg/mL; solubility [32]: Soluble
CCCCCCCCCCCCCC[N+](C)(C)CC(=O)NC[C@H]1CN(c2ccc(N3CCOCC3)c(F)c2)C(=O)O1.[Cl-] | 32 | 32 | 4 | 2 | 4 | 16 | 32 | 16 | 2 | 4 | 4 | 16 | 32 | 32 | 32 | 2 | 16 | 32 | 16 | 32 | MIC (Klebsiella pneumoniae [20]): 16 µg/mL; MIC (Enterobacteriaceae [21]): > 64 µg/mL; MIC (Klebsiella pneumoniae [22]): 32 µg/mL; MIC (Staphylococcus aureus [23]): 2 µg/mL; MIC (Enterobacteriaceae [24]): > 64 µg/mL; MIC (Klebsiella pneumoniae [25]): 32 µg/mL; MIC (Staphylococcus aureus [26]): 8 µg/mL; MIC (Enterobacteriaceae [27]): 16 µg/mL; MIC (Klebsiella pneumoniae [28]): 32 µg/mL; MIC (Enterobacteriaceae [29]): 32 µg/mL; HC50 at 1 h [33]: 60 µg/mL; MIC (Staphylococcus aureus [30]): 4 µg/mL; MIC (Enterococcus faecalis): 4 µg/mL; MIC (Enterobacteriaceae [31]): 64 µg/mL; MIC (Salmonella enterica): 16 µg/mL; solubility [32]: Soluble

Reference: ChEMBL document CHEMBL4673214, “Synthesis and antibacterial bioactivities of cationic deacetyl linezolid amphiphiles” (Eur J Med Chem, 2018)
